Experimental data reported in ChEMBL document CHEMBL1148922, “Triterpenoids from Brazilian Ilex species and their in vitro antitrypanosomal activity” (J Nat Prod, 2004).

Assays:
Trypanosoma cruzi = assay: Antitrypanosomal activity against Trypanosoma cruzi Tulahuen CL2 by microdilution method; assay type: functional, organism-based
Outline: (§1)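 In vitro test run by the WHO procedure, using serial microdilution in a 96-well microtiter integrated system.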

Trypanosoma brucei = assay: Antitrypanosomal activity against Trypanosoma brucei S427 by microdilution method; assay type: functional, organism-based; outline: as §1

Row | IC50 (Trypanosoma cruzi) [µM] | IC50 (Trypanosoma brucei) [µM] | SMILES
1 | > 32 | 16 | C[C@H]1CC[C@]2(C(=O)O)CC[C@]3(C)C(=CC[C@@H]4[C@@]5(C)CC[C@H](O[C@@H]6OC[C@H](O)[C@H](O)[C@H]6O)C(CO)(CO)[C@@H]5CC[C@]43C)[C@@H]2[C@]1(C)O [BREVICUSPISAPONIN 2]
2 | 4 | 4 | C[C@H]1[C@H](C)CC[C@]2(C(=O)O)CC[C@]3(C)C(=CC[C@@H]4[C@@]5(C)CC[C@H](O)C(C)(C)[C@@H]5CC[C@]43C)[C@H]12 [URSOLIC ACID]
3 | > 32 | > 32 | CC(=O)OC[C@H]1O[C@@H](OC(=O)[C@]23CC[C@@H](C)[C@@](C)(OC(C)=O)[C@H]2C2=CC[C@@H]4[C@@]5(C)CC[C@H](O[C@@H]6OC[C@H](OC(C)=O)[C@H](O[C@@H]7O[C@H](COC(C)=O)[C@@H](OC(C)=O)[C@H](OC(C)=O)[C@H]7OC(C)=O)[C@H]6OC(C)=O)C(C)(C)[C@@H]5CC[C@@]4(C)[C@]2(C)CC3)[C@H](OC(C)=O)[C@@H](OC(C)=O)[C@@H]1OC(C)=O [PERACETYL ILEXOSIDE II]
4 | > 32 | > 32 | C[C@H]1[C@H](C)CC[C@]2(C(=O)O[C@@H]3O[C@H](CO[C@@H]4O[C@H](CO)[C@@H](O)[C@H](O)[C@H]4O)[C@@H](O)[C@H](O)[C@H]3O)CC[C@]3(C)C(=CC[C@@H]4[C@@]5(C)CC[C@H](O[C@@H]6OC[C@H](O)[C@H](O[C@@H]7O[C@H](CO)[C@@H](O)[C@H](O)[C@H]7O)[C@H]6O[C@@H]6O[C@@H](C)[C@H](O)[C@@H](O)[C@H]6O)C(C)(C)[C@@H]5CC[C@]43C)[C@H]12 [MATESAPONIN 4]
5 | > 32 | > 32 | C[C@H]1CC[C@]2(C(=O)O)CC[C@]3(C)C(=CC[C@@H]4[C@@]5(C)CC[C@H](O[C@@H]6OC[C@H](O)[C@H](O)[C@H]6O)[C@](C)(CO)[C@@H]5CC[C@]43C)[C@@H]2[C@]1(C)O [BREVICUSPISAPONIN 1]
6 | > 32 | > 32 | CC1(C)CC[C@]2(C(=O)O[C@@H]3O[C@H](CO)[C@@H](O)[C@H](O)[C@H]3O)CC[C@]3(C)C(=CC[C@@H]4[C@@]5(C)CC[C@H](O[C@@H]6O[C@H](CO)[C@H](O)[C@H](O)[C@H]6O[C@@H]6O[C@H](CO)[C@@H](O)[C@H](O)[C@H]6O)C(C)(C)[C@@H]5CC[C@]43C)[C@@H]2C1
7 | > 32 | > 32 | C[C@@H]1CC[C@]2(C(=O)O[C@@H]3O[C@H](CO)[C@@H](O)[C@H](O)[C@H]3O)CC[C@]3(C)C(=CC[C@@H]4[C@@]5(C)CC[C@H](O)[C@@](C)(CO)[C@@H]5CC[C@]43C)[C@@H]2[C@]1(C)O [PEDUNCULOSIDE]
8 | 0.39 | – | CC1CS(=O)(=O)CCN1/N=C/c1ccc([N+](=O)[O-])o1 (configuration not stated) [NIFURTIMOX]
9 | > 32 | > 32 | C[C@H]1[C@H](C)CC[C@]2(CO)CC[C@]3(C)C(=CC[C@@H]4[C@@]5(C)CC[C@H](O)C(C)(C)[C@@H]5CC[C@]43C)[C@H]12 [UVAOL]
10 | > 32 | > 32 | C[C@H]1[C@H](C)CC[C@]2(C(=O)O[C@@H]3O[C@H](CO)[C@@H](O)[C@H](O)[C@H]3O)CC[C@]3(C)C(=CC[C@@H]4[C@@]5(C)CC[C@H](O[C@@H]6OC[C@H](O)[C@H](O[C@@H]7O[C@H](CO)[C@@H](O)[C@H](O)[C@H]7O)[C@H]6O)C(C)(C)[C@@H]5CC[C@]43C)[C@H]12 [MATESAPONIN 1]
11 | > 32 | > 32 | C[C@H]1[C@H](C)CC[C@]2(C(=O)O[C@@H]3O[C@H](CO[C@@H]4O[C@H](CO)[C@@H](O)[C@H](O)[C@H]4O)[C@@H](O)[C@H](O)[C@H]3O)CC[C@]3(C)C(=CC[C@@H]4[C@@]5(C)CC[C@H](O[C@@H]6OC[C@H](O)[C@H](O[C@@H]7O[C@H](CO)[C@@H](O)[C@H](O)[C@H]7O)[C@H]6O)C(C)(C)[C@@H]5CC[C@]43C)[C@H]12 [MATESAPONIN 3]
12 | 10 | 4 | CC1(C)CC[C@]2(C(=O)O)CC[C@]3(C)C(=CC[C@@H]4[C@@]5(C)CC[C@H](O[C@@H]6O[C@H](CO)[C@H](O)[C@H](O)[C@H]6O[C@@H]6O[C@H](CO)[C@@H](O)[C@H](O)[C@H]6O)C(C)(C)[C@@H]5CC[C@]43C)[C@@H]2C1
13 | > 32 | > 32 | C[C@@H]1CC[C@]2(C(=O)O[C@@H]3O[C@H](CO)[C@@H](O)[C@H](O)[C@H]3O)CC[C@]3(C)C(=CC[C@@H]4[C@@]5(C)CC[C@H](O[C@@H]6OC[C@H](O)[C@H](O[C@@H]7O[C@H](CO)[C@@H](O)[C@H](O)[C@H]7O)[C@H]6O)C(C)(C)[C@@H]5CC[C@]43C)[C@@H]2[C@]1(C)O [ILEKUDINOSIDE E]
14 | > 32 | 17 | CC(=O)O[C@H]1CC[C@]2(C)[C@H]3CC=C4[C@@H]5[C@@H](C)[C@H](C)CC[C@]5(C(=O)O)CC[C@@]4(C)[C@]3(C)CC[C@H]2C1(C)C [O-ACETYLURSOLIC ACID]
